Experimental findings from ChEMBL document CHEMBL5634206, “Chiral hydroxymethyl-1H,3H-pyrrolo[1,2-c]thiazoles: the search for selective p53-activating agents for colorectal cancer therapy” (RSC Med Chem, 2024) are described below.

Assay [1] relates to HCT-116. Nature of the assay: Antiproliferative activity against wildtype p53 expressing human HCT-116 cells assessed as inhibition of cell growth incubated for 48 hrs by SRB assay. The assay is classed as functional, cell-based. The gist of the method: (§1)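 Isogenic HCT116 p53+/+ and p53−/− pair from B. Vogelstein, grown as monolayers in RPMI-1640 with 2 mM L-glutamine and 10% heat-inactivated FBS at 37 °C, 5% CO2. Cells seeded at 5 × 10^3 per well for 24 h, then given serial dilutions from 0.2 to 50 μM for 48 h. IC50 read by sulforhodamine B staining.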
(In general: Sulforhodamine B stains cellular protein and so reports cell mass.)

Assay [2] concerns HCT-116. Nature of the assay: Antiproliferative activity against human HCT-116 cells expressing p53-/- assessed as inhibition of cell growth incubated for 48 hrs by SRB assay. The assay is classed as functional, cell-based. The gist of the method:
as §1

For the next assay, the system named is MDA-MB-231. Nature of the assay: Antiproliferative activity against human MDA-MB-231 cells assessed as inhibition of cell growth incubated for 48 hrs by SRB assay. The assay is classed as functional, cell-based. Conditions: MDA-MB-231, 48 h. The gist of the method:
(§2)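 MDA-MB-231 and PANC-1 cells grown in high-glucose DMEM (4.5 g L−1) with L-glutamine, sodium pyruvate and 10% heat-inactivated FBS at 37 °C, 5% CO2. After seeding 5 × 10^3 cells per well for 24 h, cells received serial dilutions of 0.2–50 μM for 48 h. IC50 by SRB. Mean ± SD of 3 independent experiments.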

A further assay concerns PANC-1. Description: Antiproliferative activity against human PANC-1 cells assessed as inhibition of cell growth incubated for 48 hrs by SRB assay. The settings on record: PANC-1, 48 h. It counts as functional, cell-based. The gist of the method: as §2
For the next assay, the system named is A-375. Nature of the assay: Antiproliferative activity against human A-375 cells assessed as inhibition of cell growth incubated for 48 hrs by SRB assay. Conditions: A-375, 48 h. The assay is classed as functional, cell-based. The gist of the method:
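A375 melanoma cells grown as monolayers in RPMI-1640 with 2 mM L-glutamine and 10% heat-inactivated FBS at 37 °C, 5% CO2. Seeded at 5 × 10^3 cells per well for 24 h, then exposed to serial dilutions (0.2–50 μM) for 48 h. IC50 determined by SRB. Mean ± SD of 3 independent experiments.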

Assay [3] in a line: Selectivity ratio of IC50 for antiproliferative activity against human HCT-116 cells expressing p53-/- to IC50 for antiproliferative activity against wildtype p53 expressing human HCT-116 cells. It counts as functional.
The subject of assay [4] is HCT-116. Description: Potency index, ratio of test compound IC50 to MANIO IC50 for antiproliferative activity against wildtype p53 expressing human HCT-116 cells assessed as inhibition of cell growth incubated for 48 hrs by SRB assay.
Where [5] appears, read: Homo sapiens, HCT-116, 48 h, read-out: IC50.

In general, IC50 refers to the midpoint of a concentration-inhibition curve. For the molecule `Cc1c(CO)c(CO)c2n1[C@@H](C)SC2`, the IC50 in the assay with HCT-116 [1] (setting [5]) came to 33.3 µM; with HCT-116 [2] (setting [5]) it was 46.2 µM.
Take `Cc1c(CO)c(CO)c2n1[C@@H](c1cccc3cccnc13)SC2`: the IC50 is 7.5 µM in the assay with HCT-116 [1] (setting [5]); over 50 µM in the assay on HCT-116 [2] (setting [5]); over 50 µM in the assay on MDA-MB-231; 17.4 µM with PANC-1; 24.4 µM with A-375.
For `Cc1c(CO)c(CO)c2n1[C@H](C)SC2`, the IC50 in the assay with HCT-116 [1] (setting [5]) was determined as 31.4 µM; with HCT-116 [2] (setting [5]) it was 42.7 µM.
With `Cc1c(CO)c(CO)c2n1[C@@H](c1ccccc1)S(=O)(=O)C2`, the results for the IC50 with HCT-116 [1] (setting [5]) and in the assay with HCT-116 [2] (setting [5]) were over 15 µM and over 50 µM, respectively.
Consider `Cc1c(CO)c(CO)c2n1[C@H](c1ccccc1)SC2`, for which the IC50 in the assay on HCT-116 [2] (setting [5]) was 48.2 µM; in the assay on MDA-MB-231 it was over 50 µM; in the assay on PANC-1, 42.1 µM; in the assay with A-375 it was 13.2 µM. Further, in assay [3], the “Ratio IC50” value is about 50.
For `Cc1c(CO)c(CO)c2n1[C@@H](c1ccc(O)cc1)SC2`, the IC50 in the assay with HCT-116 [1] (setting [5]) was 16.6 µM; in the assay on HCT-116 [2] (setting [5]), over 50 µM.
On the same counts, the results for `OCc1nn2c(c1CO)CSC2` are over 50 µM and over 50 µM.
The like results for `Cc1c(CO)cc2n1CSC2` were, in that order, 28.3 µM and over 50 µM.
The like results for `Cc1c(CO)c(CO)c2n1[C@@H](Cc1ccccc1)SC2` were, in that order, 16.3 µM and 29.1 µM.
Regarding `Cc1cc(CO)c2n1[C@H](c1ccccc1)SC2`, the IC50 in the assay on HCT-116 [1] (setting [5]) is 0.14 µM; with HCT-116 [2] (setting [5]), 18.1 µM; in the assay with MDA-MB-231, over 50 µM; in the assay with PANC-1 it was over 50 µM; in the assay with A-375 it was over 50 µM. Further, the Ratio IC50 in assay [3] was determined as 129.
Take `Cc1c(CO)cc2n1[C@H](c1ccccc1)SC2`: the IC50 turned out to be 0.99 µM in the assay with HCT-116 [1] (setting [5]); 4.33 µM in the assay with HCT-116 [2] (setting [5]); 24.1 µM in the assay on MDA-MB-231; 35 µM in the assay on PANC-1; 11.8 µM with A-375.
As for `Cc1c(CO)cc2n1[C@@H](c1ccccc1)SC2`, the IC50 with HCT-116 [1] (setting [5]) is 6.68 µM; in the assay with HCT-116 [2] (setting [5]), over 50 µM; in the assay on MDA-MB-231 it was over 50 µM; with PANC-1, over 50 µM; in the assay with A-375, 39.5 µM.
Take `Cc1c(CO)c(CO)c2n1[C@@H](c1ccc(F)cc1)SC2`: the IC50 was 4.43 µM in the assay on HCT-116 [1] (setting [5]); 32.5 µM in the assay with HCT-116 [2] (setting [5]); over 50 µM in the assay with MDA-MB-231; 20.2 µM in the assay on PANC-1; 36.1 µM with A-375.
For the molecule `Cc1c(CO)c(CO)c2n1[C@@H](c1ccccc1)SC2`, the IC50 in the assay on HCT-116 [1] (setting [5]) is 5.11 µM; in the assay with HCT-116 [2] (setting [5]), 51.8 µM; in the assay on MDA-MB-231, over 50 µM; in the assay with PANC-1, 33.1 µM; in the assay with A-375, 14.5 µM. Besides, the “Ratio IC50” value with HCT-116 [4] was 5.
As to `COc1ccc([C@@H]2SCc3c(CO)c(CO)c(C)n32)cc1`, the IC50 is 1.47 µM in the assay with HCT-116 [1] (setting [5]); 23.5 µM with HCT-116 [2] (setting [5]); 16.6 µM with MDA-MB-231; over 50 µM in the assay on PANC-1; 22.8 µM in the assay on A-375.
For the molecule `Cc1cc(CO)c2n1[C@@H](c1ccccc1)SC2`, the IC50 in the assay with HCT-116 [1] (setting [5]) was 29.3 µM; with HCT-116 [2] (setting [5]), over 50 µM.
On the same counts, the results for `COc1cc([C@H]2SCc3c(CO)c(CO)c(C)n32)cc(OC)c1OC` are over 50 µM and over 50 µM.
The like results for `Cc1c(CO)c(CO)c2n1[C@H](c1ccccc1)SC2(C)C` were, in that order, 24.3 µM and 22.2 µM.
For the molecule `OCc1cn2c(c1CO)CS[C@@H]2c1ccccc1`, the IC50 was 20.3 µM in the assay with HCT-116 [1] (setting [5]) and over 50 µM in the assay on HCT-116 [2] (setting [5]).
Consider `Cc1c(CO)c(CO)c2n1[C@@H](c1cccc3ccccc13)SC2`, for which the IC50 entry in the assay with HCT-116 [1] (hct-116) and in the assay on HCT-116 [2] (hct-116) was “Not Determined(Insoluble)” in each case.
`COc1ccc([C@H]2SCc3c(CO)c(CO)c(C)n32)cc1`: the IC50 with HCT-116 [1] (setting [5]) was 4.61 µM; with HCT-116 [2] (setting [5]), over 50 µM; with MDA-MB-231, over 50 µM; in the assay on PANC-1, over 50 µM; in the assay with A-375 it was over 50 µM.
